{"source": "ChEMBL document CHEMBL4513216", "about": "“Probing the Open Global Health Chemical Diversity Library for Multistage-Active Starting Points for Next-Generation Antimalarials” (ACS Infect Dis, 2020)", "assay": "Toxicity liver stage against HepG2, at 10uM", "assay_type": "cell-based", "design": "test concentration 10 uM, cell line HepG2-A16-CD81EGFP", "details": "human, HepG2-A16-CD81EGFP cells; read-out: INHIBITION", "how_it_was_run": "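Uninfected HepG2-A16-CD81EGFP cells, 3 × 10^3 per well, 1536-well, plated on prespotted compound at 10 μM final, parasite-free screening media added to match infected plates; puromycin 10 μM positive, DMSO 0.5% negative; run in parallel with 48 h PbLuc assay at 37 °C, 5% CO2; viability by CellTiter-Glo luminescence, normalized to controls.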"}
{"smiles": "CC(C)CN1CCN(C(=O)c2cc(=O)c3ccccc3[nH]2)CC1", "values": [{"measurement": "cytotoxicity at 10 µM", "result": -4.92, "unit": "%"}]}
{"smiles": "CCN(CCNC(=O)c1ccccc1Br)C1CC1", "values": [{"measurement": "cytotoxicity at 10 µM", "result": 3.32, "unit": "%"}]}
{"smiles": "c1ccc(-c2nc3c(c(NCCc4c[nH]cn4)n2)CCNC3)cc1", "values": [{"measurement": "cytotoxicity at 10 µM", "result": -123, "unit": "%"}]}
{"smiles": "Cc1ccc(C(=O)N(C)Cc2c(C)noc2C)c(=O)[nH]1", "values": [{"measurement": "cytotoxicity at 10 µM", "result": -8.2, "unit": "%"}]}
{"smiles": "COCCN1CCCC12CCN(Cc1cccnc1OC)CC2", "values": [{"measurement": "cytotoxicity at 10 µM", "result": 15.4, "unit": "%"}]}
{"smiles": "Cc1ccc(C(=O)N2CCC3(CCN(Cc4ccccn4)C3=O)C2)cn1", "note": "(stereo not given)", "values": [{"measurement": "cytotoxicity at 10 µM", "result": -145, "unit": "%"}]}
{"smiles": "O=C1CC2(CCCC2)CN1CCOc1ccc(F)cc1", "values": [{"measurement": "cytotoxicity at 10 µM", "result": 1.05, "unit": "%"}]}
{"smiles": "NC(=O)CN(Cc1cccc(Oc2ccccc2)c1)C(=O)C1CC1", "values": [{"measurement": "cytotoxicity at 10 µM", "result": 4.59, "unit": "%"}]}
{"smiles": "O=C(c1cccnc1N1CCCCC1)N1CCCC(n2ccnc2)C1", "note": "(stereo not given)", "values": [{"measurement": "cytotoxicity at 10 µM", "result": -14.4, "unit": "%"}]}
{"smiles": "c1cnc(N2CCOCC3(CCCN(CC4CC4)C3)C2)cn1", "note": "(stereo not given)", "values": [{"measurement": "cytotoxicity at 10 µM", "result": -15.8, "unit": "%"}]}
{"smiles": "Cc1noc(C)c1CN1CC[C@H]2C[C@H](c3nccs3)O[C@@H]2C1", "values": [{"measurement": "cytotoxicity at 10 µM", "result": -70.7, "unit": "%"}]}
{"smiles": "O=C(c1cc(C2CC2)[nH]n1)N1CCN(Cc2ccsc2)CC1", "values": [{"measurement": "cytotoxicity at 10 µM", "result": -9.04, "unit": "%"}]}
{"smiles": "CCCC(O)CNc1cncc(Br)c1", "note": "(stereo not given)", "values": [{"measurement": "cytotoxicity at 10 µM", "result": 22.2, "unit": "%"}]}
{"smiles": "Cc1ccn(-c2ccc(NCc3ccnc(N4CCCCC4)c3)nn2)n1", "values": [{"measurement": "cytotoxicity at 10 µM", "result": -0.715, "unit": "%"}]}
{"smiles": "CCC(=O)N1CCCCC1c1nc(O)c2c(n1)CN(S(=O)(=O)CC)CC2", "note": "(stereo not given)", "values": [{"measurement": "cytotoxicity at 10 µM", "result": 1.7, "unit": "%"}]}
{"smiles": "COc1ccc(SC(C)C(=O)N2CCC(O)CC2)cc1", "note": "(stereo not given)", "values": [{"measurement": "cytotoxicity at 10 µM", "result": 0.887, "unit": "%"}]}
{"smiles": "CC(=O)Nc1ccc(Oc2ccc(CN3CCCC3)cc2F)cc1", "values": [{"measurement": "cytotoxicity at 10 µM", "result": 0.9, "unit": "%"}]}
{"smiles": "O=C1[C@H]2CN(c3cnccn3)C[C@H]2CN1CC1CC1", "values": [{"measurement": "cytotoxicity at 10 µM", "result": -108, "unit": "%"}]}
{"smiles": "Cc1ccc(C(=O)NS(C)(=O)=O)cc1S(C)(=O)=O", "values": [{"measurement": "cytotoxicity at 10 µM", "result": 4, "unit": "%"}]}
{"smiles": "COc1ccccc1-c1nnc2n1N=C(N)C(C#N)S2", "note": "(stereo not given)", "values": [{"measurement": "cytotoxicity at 10 µM", "result": 1.5, "unit": "%"}]}
{"smiles": "CCNC(=O)NC[C@H]1C[C@@H]2CCN1C[C@@H]2c1cc(-c2cccs2)nn1C", "values": [{"measurement": "cytotoxicity at 10 µM", "result": -5.72, "unit": "%"}]}
{"smiles": "NC(=O)COc1ccc(C(=O)NCCc2ccco2)cc1", "values": [{"measurement": "cytotoxicity at 10 µM", "result": 10.1, "unit": "%"}]}
{"smiles": "CCn1cc(S(=O)(=O)NCC2(N3CCOCC3)CCCCC2)c(C)n1", "values": [{"measurement": "cytotoxicity at 10 µM", "result": -27.5, "unit": "%"}]}
{"smiles": "Cc1ccc(-c2ccsc2C(=O)NC2CCS(=O)(=O)C2)cc1", "note": "(stereo not given)", "values": [{"measurement": "cytotoxicity at 10 µM", "result": 1.07, "unit": "%"}]}
{"smiles": "O=C(COCC1CC1)NCC(c1ccccc1)N1CCc2sccc2C1", "note": "(stereo not given)", "values": [{"measurement": "cytotoxicity at 10 µM", "result": 16.6, "unit": "%"}]}
{"smiles": "COc1ccc(CNCc2c(C)nc3sc(C)cn23)c(OC)c1OC", "values": [{"measurement": "cytotoxicity at 10 µM", "result": -1.99, "unit": "%"}]}
{"smiles": "CC(C)(C)OC(=O)N1CCN(c2nnc(Br)s2)CC1", "values": [{"measurement": "cytotoxicity at 10 µM", "result": 10.8, "unit": "%"}]}
{"smiles": "COC(=O)CN1CCC(C(F)(F)F)CC1", "values": [{"measurement": "cytotoxicity at 10 µM", "result": 8.12, "unit": "%"}]}
{"smiles": "COCCOc1ccccc1C(=O)NCCN(C)C(C)C", "values": [{"measurement": "cytotoxicity at 10 µM", "result": 0.449, "unit": "%"}]}
{"smiles": "O=C1CC(NCc2ccncc2)CN1Cc1cccc(F)c1", "note": "(stereo not given)", "values": [{"measurement": "cytotoxicity at 10 µM", "result": -7.12, "unit": "%"}]}
{"smiles": "CN(C)C(=O)CNC(=O)c1cc2c(s1)CCN2S(C)(=O)=O", "values": [{"measurement": "cytotoxicity at 10 µM", "result": 0.793, "unit": "%"}]}
{"smiles": "COc1c(CNCc2ccccc2Cn2cncn2)c(C)nn1C", "values": [{"measurement": "cytotoxicity at 10 µM", "result": 1.56, "unit": "%"}]}
{"smiles": "Cc1nnsc1CN1CCCC1c1nc(-c2ccccc2)no1", "note": "(stereo not given)", "values": [{"measurement": "cytotoxicity at 10 µM", "result": -45.8, "unit": "%"}]}
{"smiles": "CCSc1ccc(C(=O)N2CCCCC2C(=O)NC(C)(C)C)cn1", "note": "(stereo not given)", "values": [{"measurement": "cytotoxicity at 10 µM", "result": -7.69, "unit": "%"}]}
{"smiles": "O=C(c1ccccc1)N1CC[C@H]2C[C@H](c3nnc(C4CC4)o3)O[C@@H]2C1", "values": [{"measurement": "cytotoxicity at 10 µM", "result": -102, "unit": "%"}]}
{"smiles": "CC(=O)N1CCC(Cc2cnc(Nc3cc(C)on3)cn2)CC1", "values": [{"measurement": "cytotoxicity at 10 µM", "result": 3.48, "unit": "%"}]}
{"smiles": "O=C(CCn1cncn1)NCC(c1ccco1)N1CCCCC1", "note": "(stereo not given)", "values": [{"measurement": "cytotoxicity at 10 µM", "result": -2.97, "unit": "%"}]}
{"smiles": "CNC(=O)c1cn[nH]c1C1CCN(Cc2sccc2C)C1", "note": "(stereo not given)", "values": [{"measurement": "cytotoxicity at 10 µM", "result": -21.2, "unit": "%"}]}
{"smiles": "CC(C)Oc1cccc(C(=O)C2CCCN(C(=O)c3ccnn3C)C2)c1", "note": "(stereo not given)", "values": [{"measurement": "cytotoxicity at 10 µM", "result": 1.3, "unit": "%"}]}
{"smiles": "Cc1cc(C)cc(C(C(=O)O)N(C)CCCN2CCOCC2)c1", "note": "(stereo not given)", "values": [{"measurement": "cytotoxicity at 10 µM", "result": 6.03, "unit": "%"}]}
{"smiles": "CN(C(=O)CN1CCCC1c1cnn(C)c1)C(C)(C)C#N", "note": "(stereo not given)", "values": [{"measurement": "cytotoxicity at 10 µM", "result": -1.37, "unit": "%"}]}
{"smiles": "COc1ccnc(N2CCN(C(=O)c3cnn(C)c3C3CC3)CC2)n1", "values": [{"measurement": "cytotoxicity at 10 µM", "result": -2.88, "unit": "%"}]}
{"smiles": "CCc1n[nH]c(C2CN(Cc3nnc(C4CC4)o3)CCO2)n1", "note": "(stereo not given)", "values": [{"measurement": "cytotoxicity at 10 µM", "result": -14.3, "unit": "%"}]}
{"smiles": "CSCC(C)(O)CNC(=O)c1ccc(Br)cc1C", "note": "(stereo not given)", "values": [{"measurement": "cytotoxicity at 10 µM", "result": 1.57, "unit": "%"}]}
{"smiles": "Cc1nc(=O)c2ccccc2n1C1=CCN(CC(=O)N2CCCC2)CC1", "values": [{"measurement": "cytotoxicity at 10 µM", "result": -7.45, "unit": "%"}]}
{"smiles": "CC(=O)N1CCO[C@@H]2CN(S(=O)(=O)c3ccc(C)cc3)CC[C@@H]2C1", "values": [{"measurement": "cytotoxicity at 10 µM", "result": 8.28, "unit": "%"}]}
{"smiles": "O=C(NC[C@H]1OC[C@@H](NCc2ccc(F)cc2)[C@@H]1O)N1CCOCC1", "values": [{"measurement": "cytotoxicity at 10 µM", "result": 1.17, "unit": "%"}]}
{"smiles": "O=C(Nc1cccc(-c2cscn2)c1)N1CCC2(CC1)CC(O)CO2", "note": "(stereo not given)", "values": [{"measurement": "cytotoxicity at 10 µM", "result": -3.13, "unit": "%"}]}
{"smiles": "CC(=O)N1CCCC(c2ccc(Br)cn2)C1", "note": "(stereo not given)", "values": [{"measurement": "cytotoxicity at 10 µM", "result": -24.1, "unit": "%"}]}
{"smiles": "CN(CCCc1cnn(C)c1)C(=O)Nc1cccc2[nH]ncc12", "values": [{"measurement": "cytotoxicity at 10 µM", "result": -1.89, "unit": "%"}]}
{"smiles": "CCCc1noc(CCC(=O)N2CCCC2c2cccs2)n1", "note": "(stereo not given)", "values": [{"measurement": "cytotoxicity at 10 µM", "result": -14.4, "unit": "%"}]}
{"smiles": "CC(C)(C)c1coc([C@@H]2COCCN2Cc2ncc[nH]2)n1", "values": [{"measurement": "cytotoxicity at 10 µM", "result": 2.61, "unit": "%"}]}
{"smiles": "COc1cc(C)ccc1OCC(=O)Nc1ccnc(OCCN(C)C)c1", "values": [{"measurement": "cytotoxicity at 10 µM", "result": -5.18, "unit": "%"}]}
{"smiles": "Cc1ccccc1C(=O)NC[C@@H]1CCN(C(=O)c2cscn2)C[C@H]1O", "values": [{"measurement": "cytotoxicity at 10 µM", "result": -52.2, "unit": "%"}]}
{"smiles": "Cc1ccc(C(=O)N2CCn3cc(CN4CCCCC4)nc3C2)o1", "values": [{"measurement": "cytotoxicity at 10 µM", "result": 4.75, "unit": "%"}]}
